# Compounds with a hit are over-represented: about 2.8% of the library has one in this group of screens.
# PAFAH1B3 FP inh = PAFAH1B3 enzyme inhibitors, primary screen, biochemical, fluorescence polarization, human. 340,000 compounds, 0.28% hits. Platelet-activating factor acetylhydrolase IB subunit alpha1 (Homo sapiens), Q15102. recombinant PAFAH1B3, FP-rhodamine probe. inhibition, % at 3.39 µM;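 active means inhibition above the screen-wide average of all tested compounds plus 3 SD, cut at about 25% in these data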;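 further: 0% = enzyme with DMSO only and 100% = wells lacking PAFAH1B3 protein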
# mABHD4 FP = ABHD4 inhibitors, primary screen, biochemical, fluorescence polarization, mouse; (Lyso)-N-acylphosphatidylethanolamine lipase (Mus musculus), Q8VD66; AID 720543, 2013; inhibition, % at 8.92 µM; purified mABHD4, FP-Rh probe fluorescence polarization; 370,000 compounds, 0.54% hits;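 active means inhibition exceeding the mean over every tested compound plus 3 SD, cut at about 30% in these data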;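 further: 0% = plate median of compound wells and 100% = S159A mutant with DMSO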
# Target sequence (Q8VD66 whole entry, looked up): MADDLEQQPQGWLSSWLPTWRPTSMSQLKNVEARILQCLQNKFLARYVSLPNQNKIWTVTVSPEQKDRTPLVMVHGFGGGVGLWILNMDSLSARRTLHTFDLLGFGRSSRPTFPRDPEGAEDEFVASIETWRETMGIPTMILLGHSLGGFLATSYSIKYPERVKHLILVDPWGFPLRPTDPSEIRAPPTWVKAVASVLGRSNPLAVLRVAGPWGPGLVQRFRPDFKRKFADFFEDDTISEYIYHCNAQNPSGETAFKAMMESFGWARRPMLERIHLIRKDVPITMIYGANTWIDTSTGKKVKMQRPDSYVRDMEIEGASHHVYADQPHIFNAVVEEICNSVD
#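 assay system = mABHD4 protein | compound dosing = single nominal dose of 8.92 µM, 0.89% DMSO final | read-out basis = percent inhibition of probe binding, normalized to plate controls | schedule = Enzyme–compound pre-incubation 45 min, then probe 60 min, both 25 °C | detection = fluorescence polarization, excitation 525 nm, emission 598 nm, BODIPY TMR filters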
# HTRA1 inh = HTRA1 serine protease inhibitors, primary screen, biochemical, fluorescence polarization, HTS | Q92743 | recombinant HTRA1, FP-rhodamine activity-based probe | inhibition, % at 5.96 µM | 340,000 compounds, 0.5% hits; in the data active means inhibition above about 36%;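 further: 0% = enzyme with DMSO and 100% = wells lacking enzyme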
# pPAFAH inh = pPAFAH enzyme inhibitors, primary screen, biochemical, fluorescence polarization, human | Platelet-activating factor acetylhydrolase (Homo sapiens), Q13093 | recombinant pPAFAH, FP-rhodamine probe fluorescence polarization | inhibition, % at 3.39 µM | 330,000 compounds, 1.5% hits | AID 463082, 2010;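 active means inhibition above the mean inhibition across the screen plus 3 SD, cut at about 25% in these data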;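 further: inhibitors block binding of the rhodamine activity-based probe so polarization drops; 0% = enzyme with DMSO and 100% = wells lacking pPAFAH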
# PAFAH1B2 FP inh = PAFAH1B2 enzyme inhibitors, primary screen, biochemical, fluorescence polarization, human; recombinant PAFAH1B2, FP-rhodamine activity probe; inhibition, % at 3.39 µM; 340,000 compounds, 1.2% hits; AID 492953, 2010;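 active means inhibition above the mean of all tested compounds plus 3 SD, cut at about 24% in these data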;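 further: 0% = enzyme with DMSO and 100% = wells lacking PAFAH1B2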
# PAFAH2 FP inh = PAFAH2 enzyme inhibitors, primary screen, biochemical, fluorescence polarization, human. recombinant PAFAH2, FP-rhodamine activity probe. Platelet-activating factor acetylhydrolase 2, cytoplasmic (Homo sapiens), Q99487. 340,000 compounds, 0.99% hits. inhibition, % at 3.39 µM;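 active means inhibition above the mean over all tested compounds plus 3 SD, cut at about 30% in these data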;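 further: inhibitors block probe labeling of enzyme so polarization drops; 0% = enzyme with DMSO and 100% = wells lacking PAFAH2 protein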
# Starred values were filed as active, the others as inactive; . = not tested or not shown.
SMILES,PAFAH1B3 FP inh,mABHD4 FP,HTRA1 inh,pPAFAH inh,PAFAH1B2 FP inh,PAFAH2 FP inh
CCCCN(C)C(=O)CN1C(=O)C2CCCCN2C(=O)c2ccccc21 (configuration not stated),.,-3,.,.,.,.
COc1cc(NC(=O)CSc2ncnc3sc4c(c23)CCCC4)c(C(=O)O)cc1OC,10,11,0,26*,6,21
COCCCN1CCC2(CCC(c3ccccc3)CC2)C1=O (configuration not stated),.,2,.,.,.,.
COC/C=C/C1=CC2=CC(=O)C(C)(OC(=O)c3cnc4ccccc4n3)C(=O)C2=CN1c1ccccc1 (configuration not stated),.,22,.,15,.,.
Cc1ccc(S(=O)(=O)N(C)[C@H]2C[C@H]3c4cc(N5CCOCC5)ccc4CCN3C[C@H]2[C@H](C)O)cc1,.,-1,.,.,.,.
CC(O)(c1ccccc1)C(C(c1ccccc1)N1CCOCC1)N1CCOCC1 (configuration not stated),6,1,2,.,1,1
COc1ccc(Cc2nn3c(-c4ccccc4OC)nnc3s2)cc1,3,8,0,11,1,5
COc1ccccc1/C=C/C=C1N=C(/C=C/c2ccc(Cl)cc2)OC/1=O,-22,20,-21,30*,-16,-9
CCC(C)[C@H]1CNC(=S)N1CCc1cc(C(F)(F)F)cc(C(F)(F)F)c1 (some centres not stated),19,-7,-36,27*,3,-5
COc1ccc(Nc2nc(-c3ccc4c(c3)NC(=O)CO4)cs2)cc1,6,28,31,30*,-2,3
CSc1ccc(C=NNC(=O)c2cc(-c3ccc(Cl)cc3)n[nH]2)cc1,.,-2,.,.,.,.
C[C@H](CO)N1C[C@H](C)[C@@H](CN(C)C(=O)Nc2ccc(C(F)(F)F)cc2)Oc2c(NS(=O)(=O)c3cccs3)cccc2C1=O,2,-9,2,12,25*,2
COc1ccc(NC(=S)Nc2ccc3nsnc3c2)cc1,66*,4,24,18,23,41*
COc1ccc2c(-c3ccccc3)cc(SCC(N)=O)nc2c1,-6,-13,-25,33*,-3,-5
CCCSC1=N/C(=C\c2ccc3c(c2)OCO3)C(=O)S1,1,3,-12,3,1,28
COc1cc(N)c2ncccc2c1Cl,2,34*,6,.,6,-3
O=S1(=O)c2ccccc2N=NN1Cc1cc(Cl)cc(Cl)c1,.,.,.,33*,.,.
Cc1cc(C)cc(C(=O)OCCCN(C)C2CN(Cc3cn(Cc4ccccc4F)nn3)S(=O)(=O)C2)c1 (configuration not stated),.,0,.,.,.,.
CC(Cc1n[nH]c(=S)o1)c1ccccc1 (configuration not stated),2,-6,-3,2,26*,13
CCOc1ccc(S(=O)(=O)Nc2ccc(C(=O)NCCCN3CCOCC3)cc2)cc1,3,0,7,6,1,-1
COc1ccccc1-n1c(SCC(=O)Nc2ccccc2F)nc2[nH]ncc2c1=O,3,3,-2,1,3,-1
N#C/C(=N\Nc1ccc(Cl)cc1)C(=O)c1ccccc1,-3,2,9,27*,4,25
CC(C)C[C@H]1COc2cc(Br)ccc2S(=O)(=O)N1Cc1cn(CCC2OCCO2)nn1,.,-8,.,.,.,.
CCS(=O)(=O)c1ccc(O)c(NC(=O)c2ccc(S(=O)(=O)N3CCCCCC3)cc2)c1,11,-4,0,28*,10,13
CC(C)(C)c1ccc(C2/C(=C(\O)c3ccc4c(c3)OCCO4)C(=O)C(=O)N2CCCN2CCOCC2)cc1 (configuration not stated),-3,-1,-3,10,3,11
COc1ccc(S(=O)(=O)N2CCN(C(=S)NCCc3ccccc3)CC2)cc1,3,-4,-13,-4,27*,1
